From ChEMBL document CHEMBL4028856, “Discovery of Small Molecules Targeting the Synergy of Cardiac Transcription Factors GATA4 and NKX2-5” (J Med Chem, 2017)
Calls of active or inactive are those of the source. The calls are words filed in the database; no cut-off is given here.

Legend:
[1] = target: Cannabinoid receptor 2 (Homo sapiens) (UniProt P34972); test: Antagonist activity at human CB2 receptor expressed in rat hematopoietic Chem-4 cells assessed as inhibition of CP55940 induced calcium flux at 10 uM by fluorescence assay; format: functional, cell-based
Procedure, shortened: (§1)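 GPCR profiling panel of cell-based functional assays covering 165 GPCRs; agonist mode tested at 12.5 μM and antagonist mode at 10 μM, in duplicate.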

[2] = target: Transcription factor GATA-4 (Mus musculus) (UniProt Q08369); test: Inhibition of binding of mouse GATA4 to [32P]-double stranded oligonucleotide expressed in African green monkey COS-1 cells at 50 uM preincubated for 10 mins followed by [32P]-double stranded oligonucleotide addition measured after 20 mins by EMSA method; format: cell-based
Procedure, shortened: (§2)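 Nuclear extracts from COS-1 cells transfected with pMT2-GATA4 or pMT2-NKX2-5 (harvested 48 h) preincubated 10 min with 50 μM compound, then 20 min with 32P-labeled GATA4- or NKX2-5-site probe; native 5% PAGE, phosphorimager quantitation; antibody supershift controls; mean ± SD, n = 3–5.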

[3] = target: Rho-associated protein kinase 1 (Homo sapiens) (UniProt Q13464); test: Inhibition of human ROCK1 at 30 uM
Procedure, shortened: (§3)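 48-kinase profiling panel; compounds tested at 30 μM in duplicate.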

[4] = target: Epidermal growth factor receptor (Homo sapiens) (UniProt P00533); test: Inhibition of human EGFR at 30 uM; procedure, shortened: as §3
[5] = Induction of aggregation of compound at 3 to 30 uM by nephalometric method
[6] = Stability of compound in DMSO assessed as formation of N-[4-(Ethylamino)phenyl]-5-methyl-3-phenylisoxazole-4-carboxamide at 3 to 5 uM at room temperature measured after 6 months by HPLC/MS method; format: physicochemical; settings: 4383 h
[7] = target: Transcription factor GATA-4 (Mus musculus) (UniProt Q08369); test: Inhibition of mouse GATA4-driven transactivation of luciferase reporter construct containing BNP minimal promoter with tandem GATA-site on -90 bp expressed in African green monkey COS-1 cells after 30 hrs by luminometer; format: cell-based
Procedure, shortened: (§4)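 COS-1 cells co-transfected with firefly luciferase driven by BNP minimal or −90 bp BNP promoter, Renilla pRL-TKd238, and pMT2-GATA4 or empty pMT2. Compounds added 6 h post-transfection in 0.1% DMSO, refreshed with medium at 24 h; lysis at 30 h; dual-luciferase, firefly/Renilla normalized to vehicle; triplicate wells.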

[8] = target: Mitogen-activated protein kinase 14 (Homo sapiens) (UniProt Q16539); test: Inhibition of human p38alpha MAPK at 30 uM; procedure, shortened: as §3
[9] = target: Transcription factor GATA-4 (Mus musculus) (UniProt Q08369); test: Inhibition of mouse GATA4-driven transactivation of luciferase reporter construct containing BNP minimal promoter expressed in African green monkey COS-1 cells after 30 hrs by luminometer; format: cell-based; procedure, shortened: as §4
[10] = target: T1, GATA4/NKX2-5 (Rattus norvegicus) (UniProt P46152+O35767); test: Inhibition of GATA4/NKX2-5 interaction in neonatal rat ventricular cardiomyocytes assessed as decrease in basal mRNA level of ANP at 10 uM after 24 hrs by real-time PCR analysis
Procedure, shortened: (§5)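 Neonatal rat ventricular myocytes (2–4-day-old Sprague-Dawley or Wistar), preplated, seeded on 6-well plates, moved to complete serum-free medium next day and cultured 24 h. Compounds (10–100 μM) added 1 h before 100 nM endothelin-1 or none; ANP and BNP mRNA quantified by RT-PCR at 24 h, normalized to 18S RNA, relative to vehicle; mean ± SD, n = 3–6.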

[11] = Induction of aggregation of compounds at 100 uM by nephalometric method
Homo sapiens = organism: Homo sapiens; test: Inhibition of human PKA at 30 uM; procedure, shortened: as §3
[12] = target: Parathyroid hormone 2 receptor (Homo sapiens) (UniProt P49190); test: Agonist activity at human PTH2 receptor expressed in Chem-1 cells assessed as induction of calcium flux at 12.5 uM by fluorescence assay; format: functional, cell-based; procedure, shortened: as §1
[13] = target: Hydroxycarboxylic acid receptor 2 (Homo sapiens) (UniProt Q8TDS4); test: Antagonist activity at human GPR109A expressed in rat Chem-4 cells assessed as inhibition of calcium flux at 10 uM by fluorescence assay; format: functional, cell-based; procedure, shortened: as §1
[14] = target: Growth hormone secretagogue receptor type 1 (Homo sapiens) (UniProt Q92847); test: Antagonist activity at human GHS-R at 10 uM by ELISA; settings: in the assay text read “by calcium flux assay” for “by ELISA”; procedure, shortened: as §1
[15] = target: Vascular endothelial growth factor receptor 2 (Homo sapiens) (UniProt P35968); test: Inhibition of human VEGFR2 at 30 uM; procedure, shortened: as §3
[16] = Drug metabolism in embryoid body differentiation medium assessed as formation of N-[4-(Ethylamino)phenyl]-5-methyl-3-phenylisoxazole-4-carboxamide at 3 to 5 uM measured after 10 days by HPLC/MS method; format: physicochemical; settings: 240 h
Procedure, shortened: (§6)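 Mouse embryonic stem cells exposed 5 and 10 days to 3 or 5 μM, with DMSO and EB differentiation medium blanks. Medium extracted with chloroform; cells pelleted, saline-washed twice, sonicated in chloroform. UPLC-ESI(+)-QTOF/MS, BEH C18, 0.1% formic acid water/acetonitrile gradient 7–80% B over 5 min, 0.6 mL/min, 40 °C.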

[17] = target: Homeobox protein Nkx-2.5 (Mus musculus) (UniProt P42582); test: Inhibition of binding of mouse NKX2-5 to [32P]-double stranded oligonucleotide expressed in African green monkey COS-1 cells at 50 uM preincubated for 10 mins followed by [32P]-double stranded oligonucleotide addition measured after 20 mins by EMSA method; format: cell-based; procedure, shortened: as §2
[18] = Induction of necrosis in endothelin-1 induced neonatal rat ventricular cardiomyocytes assessed as release of adenylate kinase at 50 uM measured after 24 hrs by bioluminescence assay; format: cell-based; settings: cardiac muscle cell
Procedure, shortened: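 Neonatal rat cardiomyocytes treated 24 h at 50 μM; adenylate kinase released into medium measured by ToxiLight bioluminescence on a luminometer; relative to vehicle, mean ± SD, n = 3.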

[19] = target: T1, GATA4/NKX2-5 (Rattus norvegicus); test: Inhibition of GATA4/NKX2-5 interaction in neonatal rat ventricular cardiomyocyte hypertrophy model assessed as decrease in mechanical stretching-induced cell surface area at 10 uM after 48 hrs by alpha-actinin/phalloidin/DAPI staining-based fluorescence microscopic method
Procedure, shortened: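 Neonatal rat ventricular myocytes seeded at 10^6/well on collagen I flexible plates, cultured 48 h, then given 10 μM in serum-free medium under equibiaxial cyclic stretch (0.5 Hz, 10–20%) 48 h; nonstretched controls. Fixed, stained α-actinin/phalloidin/DAPI; α-actinin+ cell area (>200 cells/specimen) normalized to untreated nonstretched; three experiments, mean ± SEM.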

[20] = target: T1, GATA4/NKX2-5 (Rattus norvegicus); test: Inhibition of GATA4/NKX2-5 interaction in neonatal rat ventricular cardiomyocytes assessed as decrease in basal mRNA level of BNP at 10 uM after 24 hrs by real-time PCR analysis; procedure, shortened: as §5
[21] = Drug metabolism in mouse embryonic stem cells assessed as formation of N-[4-(Ethylamino)phenyl]-5-methyl-3-phenylisoxazole-4-carboxamide at 3 to 5 uM measured after 10 days by HPLC/MS method; format: ADME, cell-based; settings: embryonic stem cell, 240 h; procedure, shortened: as §6
[22] = target: T1, GATA4/NKX2-5 (Rattus norvegicus); test: Inhibition of GATA4/NKX2-5 interaction in neonatal rat ventricular cardiomyocytes assessed as decrease in endothelin-1 induced mRNA level of BNP at 10 uM preincubated for 1 hr followed by endothelin-1 addition measured after 23 hrs by real-time PCR analysis; procedure, shortened: as §5

Transcription factor GATA-4 (Mus musculus), sequence (Q08369 whole entry): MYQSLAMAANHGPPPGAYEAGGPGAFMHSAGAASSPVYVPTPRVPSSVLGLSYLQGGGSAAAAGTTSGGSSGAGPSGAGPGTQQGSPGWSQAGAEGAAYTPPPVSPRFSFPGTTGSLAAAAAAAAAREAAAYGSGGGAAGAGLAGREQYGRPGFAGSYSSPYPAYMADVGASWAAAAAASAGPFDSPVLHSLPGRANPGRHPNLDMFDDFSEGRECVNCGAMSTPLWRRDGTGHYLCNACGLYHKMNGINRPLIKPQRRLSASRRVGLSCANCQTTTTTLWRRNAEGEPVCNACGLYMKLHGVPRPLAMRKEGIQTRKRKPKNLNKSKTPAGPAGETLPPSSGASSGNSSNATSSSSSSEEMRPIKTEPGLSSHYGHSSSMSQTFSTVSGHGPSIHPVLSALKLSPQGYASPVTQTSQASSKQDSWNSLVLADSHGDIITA
Rho-associated protein kinase 1 (Homo sapiens), sequence (Q13464 2-1354 limits assumed): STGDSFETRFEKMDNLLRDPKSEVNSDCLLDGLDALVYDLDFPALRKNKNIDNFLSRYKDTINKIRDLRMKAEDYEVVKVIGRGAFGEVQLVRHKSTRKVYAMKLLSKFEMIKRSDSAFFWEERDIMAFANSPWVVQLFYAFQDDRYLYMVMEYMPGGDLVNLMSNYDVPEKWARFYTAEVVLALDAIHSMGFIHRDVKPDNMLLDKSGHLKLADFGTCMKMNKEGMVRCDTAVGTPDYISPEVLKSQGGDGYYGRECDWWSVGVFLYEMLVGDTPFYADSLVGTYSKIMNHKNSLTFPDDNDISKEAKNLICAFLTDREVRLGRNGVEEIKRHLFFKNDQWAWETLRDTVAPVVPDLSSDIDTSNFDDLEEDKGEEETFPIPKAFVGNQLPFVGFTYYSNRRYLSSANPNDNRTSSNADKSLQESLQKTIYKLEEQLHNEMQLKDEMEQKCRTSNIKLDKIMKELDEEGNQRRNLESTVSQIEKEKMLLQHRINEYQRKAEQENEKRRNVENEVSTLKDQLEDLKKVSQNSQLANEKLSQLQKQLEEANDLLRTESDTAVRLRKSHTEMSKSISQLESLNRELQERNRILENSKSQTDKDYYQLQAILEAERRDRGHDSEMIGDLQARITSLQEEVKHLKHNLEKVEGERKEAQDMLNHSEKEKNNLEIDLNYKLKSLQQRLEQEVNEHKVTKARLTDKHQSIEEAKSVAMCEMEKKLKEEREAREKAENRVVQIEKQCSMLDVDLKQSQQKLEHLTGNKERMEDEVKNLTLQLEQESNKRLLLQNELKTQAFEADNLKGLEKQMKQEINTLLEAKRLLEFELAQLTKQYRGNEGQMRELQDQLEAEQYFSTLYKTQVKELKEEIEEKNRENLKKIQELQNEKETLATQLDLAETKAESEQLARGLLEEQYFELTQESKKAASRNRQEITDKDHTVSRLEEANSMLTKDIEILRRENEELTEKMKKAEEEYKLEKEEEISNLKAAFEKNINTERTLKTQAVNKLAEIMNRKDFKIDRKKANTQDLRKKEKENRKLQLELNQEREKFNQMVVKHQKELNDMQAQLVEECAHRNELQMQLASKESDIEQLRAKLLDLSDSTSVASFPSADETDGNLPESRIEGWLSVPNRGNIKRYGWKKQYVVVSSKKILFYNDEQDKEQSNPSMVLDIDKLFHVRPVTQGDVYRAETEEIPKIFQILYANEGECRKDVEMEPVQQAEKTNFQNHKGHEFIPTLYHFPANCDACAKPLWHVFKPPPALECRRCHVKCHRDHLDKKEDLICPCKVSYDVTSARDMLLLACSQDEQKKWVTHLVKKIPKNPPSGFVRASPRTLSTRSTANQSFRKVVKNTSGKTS
Mitogen-activated protein kinase 14 (Homo sapiens), sequence (Q16539 whole entry): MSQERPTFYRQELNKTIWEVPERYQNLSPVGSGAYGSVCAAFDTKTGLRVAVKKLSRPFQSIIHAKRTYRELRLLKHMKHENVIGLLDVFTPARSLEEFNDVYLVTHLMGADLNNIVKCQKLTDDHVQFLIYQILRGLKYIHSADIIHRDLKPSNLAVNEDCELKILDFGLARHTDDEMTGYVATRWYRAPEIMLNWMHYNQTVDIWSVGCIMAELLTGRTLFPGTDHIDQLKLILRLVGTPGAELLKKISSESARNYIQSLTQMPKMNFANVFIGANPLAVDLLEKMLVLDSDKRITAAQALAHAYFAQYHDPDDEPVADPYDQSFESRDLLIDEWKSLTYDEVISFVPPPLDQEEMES
Parathyroid hormone 2 receptor (Homo sapiens), sequence (P49190 whole entry): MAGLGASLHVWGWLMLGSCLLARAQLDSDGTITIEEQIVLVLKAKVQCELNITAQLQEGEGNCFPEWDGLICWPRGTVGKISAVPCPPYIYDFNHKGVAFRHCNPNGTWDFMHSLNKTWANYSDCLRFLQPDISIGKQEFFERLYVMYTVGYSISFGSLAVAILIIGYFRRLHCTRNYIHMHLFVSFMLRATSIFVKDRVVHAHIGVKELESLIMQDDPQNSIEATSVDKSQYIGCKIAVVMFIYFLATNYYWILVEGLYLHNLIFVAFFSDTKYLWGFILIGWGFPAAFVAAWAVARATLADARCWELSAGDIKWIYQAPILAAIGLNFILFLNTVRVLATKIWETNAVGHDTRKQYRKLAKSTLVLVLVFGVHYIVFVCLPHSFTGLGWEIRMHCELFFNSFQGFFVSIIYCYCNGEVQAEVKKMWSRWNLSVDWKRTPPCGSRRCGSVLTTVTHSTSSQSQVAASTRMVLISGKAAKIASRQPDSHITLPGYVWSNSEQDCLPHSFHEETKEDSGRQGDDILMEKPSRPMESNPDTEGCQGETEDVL
Hydroxycarboxylic acid receptor 2 (Homo sapiens), sequence (Q8TDS4 whole entry): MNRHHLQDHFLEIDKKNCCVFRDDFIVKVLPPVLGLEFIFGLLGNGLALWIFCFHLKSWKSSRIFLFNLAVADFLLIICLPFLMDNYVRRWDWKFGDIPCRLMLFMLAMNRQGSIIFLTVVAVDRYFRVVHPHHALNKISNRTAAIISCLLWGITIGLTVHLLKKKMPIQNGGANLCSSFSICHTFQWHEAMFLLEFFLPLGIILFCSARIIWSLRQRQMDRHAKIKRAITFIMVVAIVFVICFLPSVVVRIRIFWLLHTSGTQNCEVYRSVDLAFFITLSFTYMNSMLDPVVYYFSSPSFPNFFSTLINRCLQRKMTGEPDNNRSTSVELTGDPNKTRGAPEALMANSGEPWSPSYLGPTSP
Growth hormone secretagogue receptor type 1 (Homo sapiens), sequence (Q92847 whole entry): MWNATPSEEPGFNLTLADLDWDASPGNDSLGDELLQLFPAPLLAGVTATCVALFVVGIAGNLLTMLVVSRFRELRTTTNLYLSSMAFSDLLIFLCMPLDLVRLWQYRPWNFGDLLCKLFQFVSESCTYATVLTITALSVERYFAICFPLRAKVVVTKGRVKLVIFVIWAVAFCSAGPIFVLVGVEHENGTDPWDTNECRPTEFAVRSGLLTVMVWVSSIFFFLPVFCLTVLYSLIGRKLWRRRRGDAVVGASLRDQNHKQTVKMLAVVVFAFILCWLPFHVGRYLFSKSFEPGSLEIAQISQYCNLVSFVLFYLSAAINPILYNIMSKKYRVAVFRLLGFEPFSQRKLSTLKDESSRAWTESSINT
Epidermal growth factor receptor (Homo sapiens), sequence (P00533 whole entry): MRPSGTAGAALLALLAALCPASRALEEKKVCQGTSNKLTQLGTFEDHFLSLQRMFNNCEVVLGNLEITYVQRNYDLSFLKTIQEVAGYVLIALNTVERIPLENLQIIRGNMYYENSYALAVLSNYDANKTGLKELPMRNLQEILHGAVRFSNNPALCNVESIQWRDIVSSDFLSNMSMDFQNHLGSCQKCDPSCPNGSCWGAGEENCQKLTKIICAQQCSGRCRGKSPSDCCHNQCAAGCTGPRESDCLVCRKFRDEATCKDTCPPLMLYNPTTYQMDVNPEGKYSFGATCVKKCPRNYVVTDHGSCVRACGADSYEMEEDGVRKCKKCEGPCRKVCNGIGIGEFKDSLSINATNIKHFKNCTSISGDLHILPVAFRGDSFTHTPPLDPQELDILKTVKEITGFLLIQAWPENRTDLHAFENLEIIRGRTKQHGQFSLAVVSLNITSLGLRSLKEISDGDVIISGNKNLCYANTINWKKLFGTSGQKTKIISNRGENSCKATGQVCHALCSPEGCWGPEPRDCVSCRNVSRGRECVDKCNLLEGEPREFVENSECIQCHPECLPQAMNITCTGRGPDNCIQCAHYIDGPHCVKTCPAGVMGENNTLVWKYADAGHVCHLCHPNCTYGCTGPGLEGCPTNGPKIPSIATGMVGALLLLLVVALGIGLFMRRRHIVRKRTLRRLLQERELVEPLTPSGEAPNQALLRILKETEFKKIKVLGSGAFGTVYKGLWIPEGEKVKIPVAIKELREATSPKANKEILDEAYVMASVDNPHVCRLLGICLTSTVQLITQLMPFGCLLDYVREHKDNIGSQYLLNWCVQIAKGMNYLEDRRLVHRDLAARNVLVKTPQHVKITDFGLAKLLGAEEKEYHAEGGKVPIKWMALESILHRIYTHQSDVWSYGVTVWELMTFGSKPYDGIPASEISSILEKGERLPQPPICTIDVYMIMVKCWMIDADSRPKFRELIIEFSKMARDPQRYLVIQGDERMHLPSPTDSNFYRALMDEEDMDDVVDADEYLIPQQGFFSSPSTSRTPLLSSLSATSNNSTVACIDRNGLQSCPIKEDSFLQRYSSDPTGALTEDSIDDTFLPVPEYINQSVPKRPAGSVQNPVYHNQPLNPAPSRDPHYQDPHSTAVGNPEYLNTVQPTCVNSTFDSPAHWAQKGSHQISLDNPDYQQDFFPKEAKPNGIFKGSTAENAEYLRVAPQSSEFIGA
Cannabinoid receptor 2 (Homo sapiens), sequence (P34972 whole entry): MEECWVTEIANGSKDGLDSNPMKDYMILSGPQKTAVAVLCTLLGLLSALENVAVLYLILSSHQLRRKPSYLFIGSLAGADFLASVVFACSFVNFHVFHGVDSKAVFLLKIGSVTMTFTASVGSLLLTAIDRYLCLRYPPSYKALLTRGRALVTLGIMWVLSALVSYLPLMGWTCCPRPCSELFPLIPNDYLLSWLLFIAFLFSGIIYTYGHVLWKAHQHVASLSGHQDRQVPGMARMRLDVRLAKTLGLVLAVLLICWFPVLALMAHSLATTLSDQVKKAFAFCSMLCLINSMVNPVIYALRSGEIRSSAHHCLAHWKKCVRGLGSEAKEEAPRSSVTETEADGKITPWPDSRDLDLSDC

inhibition [1]: 91.8% | inhibition [2]: inactive | inhibition [3]: inactive | inhibition [4]: 54% | Stability [6]: Stable | inhibition [7]: Active | inhibition [8]: inactive | inhibition [9]: Active | inhibition [10]: 81% | inhibition (Homo sapiens): inactive | Activity [12]: inactive | inhibition [13]: 58.5% | inhibition [14]: 65.2% | inhibition [15]: 64% | Drug metabolism [16]: Metabolite_Detected | inhibition [17]: inactive | inhibition [20]: 75% | Drug metabolism [21]: Metabolite_Detected | inhibition [22]: 68%
Compound: CCN(CC)c1ccc(NC(=O)c2c(-c3ccccc3)noc2C)cc1
Activity [5]: inactive | Activity [11]: Active | Activity [18]: Non-Toxic | inhibition [19]: Active
